In ChEMBL document CHEMBL1806443, “Novel imidazo[4,5-b]pyridine and triaza-benzo[c]fluorene derivatives: synthesis, antiproliferative activity and DNA binding studies” (Eur J Med Chem, 2011) one finds Activity and ΔTm data, which are given here for 1 molecule.

SMILES strings stand for the structures. Activity calls are given as the source filed them. The rule behind the calls is not given here.

As usually defined, the ΔTm is the change in melting temperature against a reference sample.

Assay [1] has as its system SW-620. As to the kind of experiment: Cell cycle arrest in human SW620 cells assessed as accumulation at subG1 phase at 1 uM after 48 hrs by propidium iodide staining based flow cytometeric analysis (reference value: 29.1 +/- 1.1%). In kind it is functional. (In general: Flow cytometry measures light scatter and fluorescence of single cells or particles in a stream.)
The subject of another assay is MCF7. As to the kind of experiment: Cytostatic activity against human MCF7 cells at 1 to 10 uM after 72 hrs by MTT assay. In kind it is functional, cell-based. The method, boiled down: (§1)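 Monolayers in DMEM with 10% FBS, 2 mM L-glutamine, penicillin and streptomycin (37 °C, 5% CO2) were seeded at 3000–6000 cells/well on day 0. Five 10-fold dilutions (0.01–100 µM) were added, followed by 72-h incubation and MTT read-out. Absorbances were converted to percentage growth by the NIH formulae. Each point was run in quadruplicate in three experiments; ANOVA with Tukey test.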

Assay [2] concerns MIA PaCa-2. As to the kind of experiment: Cell cycle arrest in human MIAPaCa2 cells assessed as accumulation at subG1 phase at 5 uM after 24 hrs by propidium iodide staining based flow cytometeric analysis (reference value: 48.7 +/- 0.7%). Format: functional.
The test system of assay [3] is MIA PaCa-2. As to the kind of experiment: Cell cycle arrest in human MIAPaCa2 cells assessed as accumulation at S phase at 1 uM after 48 hrs by propidium iodide staining based flow cytometeric analysis (reference value: 20.5 +/- 0.2%). In kind it is functional.
The subject of assay [4] is Nucleic Acid. As to the kind of experiment: Binding affinity to calf thymus DNA assessed as change in melting temperature at compound to polynucleotide ratio of 0.1 by UV-VIS spectroscopic analysis. Format: nucleic-acid assay. The conditions noted are these: Bos taurus. The gist of the method:
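ct-DNA alone or with compound at set r = [compound]/[polynucleotide], in cacodylate buffer pH 7.0, I = 0.05 mol dm^-3. Absorbance at 260 nm followed against temperature, ligand absorbance subtracted, curves normalized. Tm is the transition midpoint, from the first-derivative maximum or by tangent method. ΔTm = Tm(complex) − Tm(free DNA), mean of ≥2 runs, error ±0.5 °C.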

Assay [5] has as its system SW-620. In words: Cell cycle arrest in human SW620 cells assessed as accumulation at G1 phase at 5 uM after 24 hrs by propidium iodide staining based flow cytometeric analysis (reference value: 29.3 +/- 1.5%). In kind it is functional.
In assay [6] the test system is MIA PaCa-2. As to the kind of experiment: Cell cycle arrest in human MIAPaCa2 cells assessed as accumulation at subG1 phase at 10 uM after 24 hrs by propidium iodide staining based flow cytometeric analysis (reference value: 48.7 +/- 0.7%). Format: functional.
For assay [7], the system named is MIA PaCa-2. As to the kind of experiment: Cytostatic activity against human MIAPaCa2 cells at 1 to 10 uM after 72 hrs by MTT assay. In kind it is functional, cell-based. The gist of the method: as §1
Assay [8] has as its system SW-620. As to the kind of experiment: Cell cycle arrest in human SW620 cells assessed as accumulation at subG1 phase at 10 uM after 24 hrs by propidium iodide staining based flow cytometeric analysis (reference value: 18 +/- 1%). Format: functional. The gist of the method:
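Cells seeded at 3 × 10^4 per well and treated 24 h later with 1, 5 or 10 µM for 24 and 48 h. Adherent and floating cells were pooled, washed in PBS and fixed in 70% ethanol. They were then stained with propidium iodide 10 µg/mL plus RNase A 0.2 µg/mL. Flow cytometry counted 10000 events; each point was run in triplicate; significance was taken at p < 0.05.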

Assay [9] deals with Nucleic Acid. As to the kind of experiment: Binding affinity to calf thymus DNA assessed as hypochromic changes at 347 nm wavelength by UV-Vis spectrophotometric titrations. Format: nucleic-acid assay. The conditions noted are these: Bos taurus. The method, boiled down:
(§2)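 UV/Vis titration: aliquots of ct-DNA (concentration as phosphate) added to compound solution in sodium cacodylate buffer pH 7.0, I = 0.05 mol dm^-3, 1 cm quartz cuvettes. Hypochromism followed at band maxima. Compound absorbance linear up to 2.0 × 10^-5 mol dm^-3. Binding data fitted by the Scatchard equation.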

Assay [10] relates to SW-620. As to the kind of experiment: Cell cycle arrest in human SW620 cells assessed as accumulation at S phase at 10 uM after 48 hrs by propidium iodide staining based flow cytometeric analysis (reference value: 31.9 +/- 1%). In kind it is functional.
In assay [11] the test system is MIA PaCa-2. In words: Induction of apoptosis in human MIAPaCa2 cells assessed as morphological change at 10 uM after 24 to 48 hrs by microscopic analysis. Format: functional, cell-based. The method, boiled down:
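Cells were seeded at 3 × 10^4 per well and exposed 24 h later to 1, 5 or 10 µM for 24 and 48 h. Apoptotic morphology (cell shrinkage, chromatin condensation) was scored by inverted light microscopy at 200× magnification.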

Assay [12] deals with MIA PaCa-2. In words: Cell cycle arrest in human MIAPaCa2 cells assessed as accumulation at G2/M phase at 5 uM after 24 hrs by propidium iodide staining based flow cytometeric analysis (reference value: 19.5 +/- 3.9%). In kind it is functional.
For the next assay, the system named is HeLa. As to the kind of experiment: Antiproliferative activity against human HeLa cells at 0.1 to 10 uM after 72 hrs by MTT assay. Format: functional, cell-based. The gist of the method:
(§3)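 Monolayer cells in DMEM with 10% FBS, 2 mM L-glutamine, penicillin and streptomycin at 37 °C, 5% CO2. Seeded at 3000-6000 cells/well by doubling time on day 0. Five 10-fold dilutions (0.01–100 µM) were added and incubated 72 h. MTT read-out, converted to percentage growth. IC50 by linear regression between bracketing concentrations. Quadruplicate points, three independent experiments, ANOVA/Tukey p<0.05.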
Background: Tetrazolium assays rely on reduction of a dye to a coloured formazan, in cell work by metabolically active cells.

For another assay, the system named is HEp-2. In words: Cytostatic activity against human Hep2 cells at 1 to 10 uM after 72 hrs by MTT assay. In kind it is functional, cell-based. The gist of the method:
as §1

The subject of assay [13] is SW-620. As to the kind of experiment: Cell cycle arrest in human SW620 cells assessed as accumulation at G2/M phase at 5 uM after 24 hrs by propidium iodide staining based flow cytometeric analysis (reference value: 22.3 +/- 2.9%). In kind it is functional.
Assay [14] deals with Nucleic Acid. As to the kind of experiment: Binding affinity to calf thymus DNA assessed as appearance of weak, negative induced CD band at 337 nm wavelength by circular dichroism spectroscopy. In kind it is nucleic-acid assay. Conditions: Bos taurus. The method, boiled down:
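CD spectra of ct-DNA (1.0 × 10^-5 mol dm^-3, as phosphate) titrated with compound at 25 °C. Sodium cacodylate buffer pH 7.0, I = 0.05 mol dm^-3, 1 cm quartz cuvette. DNA band (~274–275 nm) and induced bands above 300 nm followed versus r = [compound]/[ct-DNA].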
A general note: Circular dichroism is the unequal absorption of left and right circularly polarised light.

The subject of assay [15] is SW-620. In words: Cell cycle arrest in human SW620 cells assessed as accumulation at S phase at 5 uM after 24 hrs by propidium iodide staining based flow cytometeric analysis (reference value: 48.4 +/- 1.4%). In kind it is functional.
In assay [16] the test system is MIA PaCa-2. As to the kind of experiment: Cell cycle arrest in human MIAPaCa2 cells assessed as accumulation at G2/M phase at 10 uM after 48 hrs by propidium iodide staining based flow cytometeric analysis (reference value: 14.3 +/- 1.8%). In kind it is functional.
Assay [17] relates to SW-620. In words: Cell cycle arrest in human SW620 cells assessed as accumulation at G2/M phase at 1 uM after 48 hrs by propidium iodide staining based flow cytometeric analysis (reference value: 16.1 +/- 0.9%). Format: functional.
For assay [18], the system named is MIA PaCa-2. In words: Cell cycle arrest in human MIAPaCa2 cells assessed as accumulation at G1 phase at 1 uM after 24 hrs by propidium iodide staining based flow cytometeric analysis (reference value: 51.2 +/- 2.7%). In kind it is functional.
In assay [19] the test system is SW-620. As to the kind of experiment: Antiproliferative activity against human SW620 cells at 0.1 to 10 uM after 72 hrs by MTT assay. In kind it is functional, cell-based. The gist of the method:
as §3

Assay [20] concerns MIA PaCa-2. In words: Cell cycle arrest in human MIAPaCa2 cells assessed as accumulation at S phase at 10 uM after 48 hrs by propidium iodide staining based flow cytometeric analysis (reference value: 20.5 +/- 0.2%). Format: functional.
Assay [21] has as its system Nucleic Acid. In words: Binding affinity to calf thymus DNA assessed as hypochromic changes at 364 nm wavelength by UV-Vis spectrophotometric titrations. Format: nucleic-acid assay. Conditions: Bos taurus. The gist of the method: as §2

On to `Cl.c1cnc2nc3ccc4ccc(C5=NCCN5)cc4n3c2c1`, for which the Activity in the assay with SW-620 [1] is 25.4%; in the assay on MIA PaCa-2 [2] it was 53.4%; with MIA PaCa-2 [3] it was 34.6%; in the assay with SW-620 [5] it was 86.1%; with MIA PaCa-2 [6] it was 50.2%; in the assay on SW-620 [8] it was 20.1%. Moreover, the Activity in the assay on Nucleic Acid [9] stood at 45%; in the assay with SW-620 [10], 41.8%; in the assay on MIA PaCa-2 [12] it was 18.3%; in the assay on SW-620 [13] it was 2.1%; with SW-620 [15], 11.8%; with MIA PaCa-2 [16], 16.9%. Besides, the Activity in the assay with SW-620 [17] was determined as 19.4%; in the assay with MIA PaCa-2 [18], 41.6%; in the assay on MIA PaCa-2 [20], 56.9%; in the assay with Nucleic Acid [21], 35%. Further, the outcome in the assay with MCF7, in the assay with MIA PaCa-2 [7], with MIA PaCa-2 [11], in the assay with HeLa, in the assay with HEp-2 and with Nucleic Acid [14] was Active. In addition, the outcome in the assay with SW-620 [19] was Active. The ΔTm in the assay on Nucleic Acid [4] turned out to be 2.7 °C.
